Experimental data from ChEMBL document CHEMBL3045311, “Naturally occurring antifungal agents against Zygosaccharomyces bailii and their synergism” (2005).
Values after ≈ are worked out from the molar mass of the structure shown. Active and inactive are the calls of the source. No cut-off for these calls is given here.

How the values were obtained:
[1] = test system: Saccharomyces cerevisiae; assay: Antifungal activity against Saccharomyces cerevisiae ATCC 7754 assessed as reduction in plasma membrane fluidity at 100 ug/mL
[2] = test system: Zygosaccharomyces bailii; assay: Inhibition of cell growth in Zygosaccharomyces bailii at 50 ug/mL; format: functional, organism-based
How it was run: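 Exponentially growing Z. bailii ATCC 60483 in YPD broth at 30 °C with drug at 0, 50 or 100 µg/mL. Viable counts taken over time by serial dilution in sterile saline and plating on YPD agar, 48 h at 30 °C, then CFU counted.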

[3] = test system: Zygosaccharomyces bailii; assay: Antifungal activity against Zygosaccharomyces bailii assessed as growth inhibition measured after 48 hr by macrodilution assay; format: functional
[4] = test system: Zygosaccharomyces bailii; assay: Antifungal activity against Zygosaccharomyces bailii assessed as growth inhibition measured at pH 5 after 48 hr by macrodilution assay; format: functional
How it was run: (§1)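 Broth macrodilution in YPD adjusted to the stated pH, Z. bailii ATCC 60483. Serial 2-fold dilutions in DMF (1% final) added to broth; inoculum 10^5 CFU/mL from a 5 h 30 °C preculture. Static incubation, 30 °C, 48 h. MIC is the lowest concentration with no visible growth; MFC is the lowest with no regrowth after 48 h subculture in drug-free YPD.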

[5] = test system: Zygosaccharomyces bailii; assay: Antifungal activity against Zygosaccharomyces bailii assessed as growth inhibition measured at pH 9 after 48 hr by macrodilution assay; format: functional
How it was run: as §1

[6] = test system: Zygosaccharomyces bailii; assay: Antifungal activity against Zygosaccharomyces bailii assessed as growth inhibition measured at pH 3 after 48 hr by macrodilution assay; format: functional
How it was run: as §1

[7] = test system: Zygosaccharomyces bailii; assay: Antifungal activity against Zygosaccharomyces bailii assessed as growth inhibition measured at pH 7 after 48 hr by macrodilution assay; format: functional
How it was run: as §1

[8] = test system: Saccharomyces cerevisiae; assay: Antifungal activity against Saccharomyces cerevisiae ATCC 7754 assessed as reduction in plasma membrane fluidity at 25 ug/mL
[9] = test system: Zygosaccharomyces bailii; assay: Antifungal activity against Zygosaccharomyces bailii assessed as growth inhibition at MFC measured after 24 hr by macrodilution assay in presence of cycloheximide protein synthesis inhibitor; format: functional, organism-based
How it was run: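 Z. bailii ATCC 60483 exponential cells grown in YPD broth at 30 °C with 50 µg/mL cycloheximide. After 24 h, agent added at its MFC. Viable counts by serial dilution in sterile saline, plating on YPD agar, 48 h at 30 °C, then colony counting.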

[10] = test system: Zygosaccharomyces bailii; assay: Antifungal activity against Zygosaccharomyces bailii assessed as reduction in cell viability at 100 ug/mL treated at 24, 48 and 72 hr measured after 1 hr of each addition

For `CCCCCCCCO`, the Activity [1] was “inactive”.
In the case of `CCCCCCCCOC(=O)c1cc(O)c(O)c(O)c1`, the Activity [1] is reported as “Active”.
`C[C@@H]1C[C@@H]([C@H](O)CC2CC(=O)NC(=O)C2)C(=O)[C@@H](C)C1` was tested, and the inhibition [2] was “Active”.
Compound `CCC/C=C/C(=O)O` [(2E)-HEXENOIC ACID] has an MFC [3] of 1600 µg/mL (≈ 14 mM) and an MFC ([3]; read-out: MFC) of 800 µg/mL (≈ 7.01 mM).
`CCC/C=C\C(=O)O` [(2Z)-HEXENOIC ACID] gave an MFC [3] of 1600 µg/mL (≈ 14 mM) and an MFC ([3]; read-out: MFC) of 800 µg/mL (≈ 7.01 mM).
Compound `C/C=C/c1ccc(OC)cc1` [ANETHOLE] has an MFC [3] of 400 µg/mL (≈ 2.7 mM), an MFC ([3]; read-out: MFC) of 200 µg/mL (≈ 1.35 mM) and an MFC [4] of 1600 µg/mL (≈ 10.8 mM). The MIC [4] was 400 µg/mL (≈ 2.7 mM), the MFC [5] was 1600 µg/mL (≈ 10.8 mM) and the MIC [5] was 1600 µg/mL (≈ 10.8 mM). It also gave an MFC [6] of 1600 µg/mL (≈ 10.8 mM), an MIC [6] of 100 µg/mL (≈ 0.675 mM) and an MFC [7] of 1600 µg/mL (≈ 10.8 mM). The MIC [7] was 800 µg/mL (≈ 5.4 mM).
For `CCCCCC(=O)O` [HEXANOATE], the MFC [3] was 3200 µg/mL (≈ 27.5 mM) and the MFC ([3]; read-out: MFC) was 800 µg/mL (≈ 6.89 mM).
For `C/C=C/C=C/C(=O)OC` [METHYL SORBATE], the MFC [3] was greater than 3200 µg/mL and the MFC ([3]; read-out: MFC) was greater than 3200 µg/mL.
In the case of `Clc1ccc(COC(Cn2ccnc2)c2ccc(Cl)cc2Cl)c(Cl)c1` (stereo not given) [MICONAZOLE], the MFC [3] is reported as 12.5 µg/mL (≈ 0.03 mM) and the MFC ([3]; read-out: MFC) is reported as 12.5 µg/mL (≈ 0.03 mM).
For `CC1(C)CCC[C@]2(C)[C@@H](C=O)C(C=O)=CC[C@@H]12` [POLYGODIAL], the MFC [3] was 50 µg/mL (≈ 0.213 mM), the MFC ([3]; read-out: MFC) was 50 µg/mL (≈ 0.213 mM) and the Activity [8] was “Active”. For the same compound, the “growth inhibition (GI)” value [9] was “Active” and the inhibition [10] was “Active”.
In the case of `C/C=C/C=C/C(=O)O` [SORBIC ACID], the MFC [3] is reported as 1600 µg/mL (≈ 14.3 mM) and the MFC ([3]; read-out: MFC) is reported as 800 µg/mL (≈ 7.13 mM).
